Assay results of several laboratories.
Each line is one published result; the experiments were not run side by side.
Fibroblast growth factor 14: Fibroblast growth factor 14 (Homo sapiens, UniProt Q92915)
ADRA2C: Alpha-2C adrenergic receptor (ADRA2C, Homo sapiens, UniProt P18825)
PLEKHA3: PLEKHA3 (Homo sapiens, UniProt Q9HB20)

CC(=O)Nc1ccc(Oc2ccc3c(c2)C(=O)N(c2cc(C)ccc2C)C3=O)cc1  Kd (Fibroblast growth factor 14; binding; SPR): 13.6 µM
c1coc(-c2n[nH]cc2-c2ccnc3ccccc23)c1  IC50 (Mitogen-activated protein kinase 14 (MAPK14, Homo sapiens, UniProt Q16539); enzyme activity; inhibitor; ADP detection): 1.8 µM
O=C(O)c1cc(-c2ccc(-c3cc[nH]n3)cc2)c2ccc(-c3ccc(C(F)(F)F)cc3)cc2c1  Ki (ADRA2C; cell-free assay; radioligand): 6.5 µM
Cc1cccc(NC(=O)Cn2cc(CO)c3ccccc32)c1  Kd (Fibroblast growth factor 14; binding; SPR): 1.9 µM
Cc1cc(Oc2ncccc2CN2CCN(c3cccc4ccccc34)CC2)ccc1-c1c(C)c(=O)[nH]c(=O)n1C  Ki (ADRA2C; ligand displacement; radioligand): 0.0143 µM
CCOc1ccccc1C(=O)CC(SCc1ccc(Cl)cc1)C(=O)O (stereo not drawn)  Ki (PLEKHA3; ligand displacement; FP): 7.8 µM
Cc1cc(Oc2ncccc2CN2CCN(Cc3ccc(F)cc3)CC2)ccc1-c1c(C)c(=O)[nH]c(=O)n1C  Ki (ADRA2C; ligand displacement; radioligand): 0.206 µM
CCOc1ccc(C(=O)CC(SCc2ccc(F)cc2)C(=O)O)cc1 (stereo not drawn)  Ki (PLEKHA3; ligand displacement; FP): 13.8 µM
Cc1cc(Oc2ncccc2CN2CCN(c3ccccc3C#N)CC2)ccc1-c1c(C)c(=O)[nH]c(=O)n1C  Ki (ADRA2C; ligand displacement; radioligand): 0.0563 µM
CCOc1ccc(-c2cc(C(=O)O)c(-c3ccc(Cl)cc3)o2)cc1  Ki (PLEKHA3; ligand displacement; FP): 0.55 µM
COc1nc(-c2cccc(-c3ccccc3)c2C)ccc1CNCCNC(=O)CCCCCCCCCCC(=O)N1CCN(CCNC(=O)c2cc3c(=O)n4cccc(C)c4nc3n(CCc3cccs3)c2=N)CC1  Kd (Programmed cell death 1 ligand 1 (Cd274, Mus musculus, UniProt Q9EP73); binding; BLI): 0.625 µM
Cc1cc(Oc2ncccc2CN2CCN(c3ccc([N+](=O)[O-])cc3Cl)CC2)ccc1-c1c(C)c(=O)[nH]c(=O)n1C  Ki (ADRA2C; ligand displacement; radioligand): 0.623 µM
CCOc1ccc(C(=O)CC(SCc2ccc(OC)cc2)C(=O)O)cc1 (stereo not drawn)  Ki (PLEKHA3; ligand displacement; FP): 27 µM
Cc1cc(Oc2ncccc2CN2CCN(c3ccc(Br)cc3)CC2)ccc1-c1c(C)c(=O)[nH]c(=O)n1C  Ki (ADRA2C; ligand displacement; radioligand): 0.0761 µM
CCOc1ccc(C(=O)CC(SCc2ccc(Cl)cc2)C(=O)O)cc1OCC (stereo not drawn)  Ki (PLEKHA3; ligand displacement; FP): 6.81 µM
